Source: ChEMBL document CHEMBL1157618, “Noncovalent tripeptidyl benzyl- and cyclohexyl-amine inhibitors of the cysteine protease caspase-1” (J Med Chem, 2010)
The source made the active and inactive calls. No cut-off for these calls is given here.

What follows are molecules tested against T1, Caspase-3 (Homo sapiens) (UniProt P42574) (assay: Inhibition of caspase 3).
T1 sequence (whole entry): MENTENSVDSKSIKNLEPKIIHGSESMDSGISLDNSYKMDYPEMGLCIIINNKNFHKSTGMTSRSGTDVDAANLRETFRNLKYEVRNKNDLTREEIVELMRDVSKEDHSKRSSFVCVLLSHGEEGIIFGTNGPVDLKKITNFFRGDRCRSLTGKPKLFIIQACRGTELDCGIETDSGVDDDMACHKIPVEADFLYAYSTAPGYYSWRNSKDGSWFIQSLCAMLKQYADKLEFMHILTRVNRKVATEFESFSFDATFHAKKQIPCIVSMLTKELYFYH

Activity	Structure (SMILES)
inactive	CC(C)[C@H](NC(=O)c1ccc2ccccc2c1)C(=O)N[C@@H](C)C(=O)N[C@H](CNCc1ccccc1O)CC(=O)O

These molecules were tested on HT-29 (assay: Cytotoxicity against human HT-29 cells at <=200 uM after 24 hrs by MTT assay).
Assay type: functional, cell-based
Procedure, shortened: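 HT29 colon cancer cells seeded at 1 × 10⁵ cells/well in RPMI 1640, adhered overnight at 37 °C, then exposed to various compound concentrations (up to 200 μM) for 24 h at 37 °C. MTT ([…] in RPMI 1640) added for 1 h at 37 °C; cells lysed, crystals dissolved in isopropanol, absorbance read at 570 nm.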

Structure (SMILES)	Activity
COc1ccccc1CNC[C@H](CC(=O)O)NC(=O)[C@H](C)NC(=O)[C@@H](NC(=O)c1ccc2ccccc2c1)C(C)C	Not toxic
CC(C)[C@H](NC(=O)c1ccc2ccccc2c1)C(=O)N[C@@H](C)C(=O)N[C@H](CNCc1ccccc1O)CC(=O)O	Not toxic
CC(C)[C@H](NC(=O)c1ccc2ccccc2c1)C(=O)N[C@@H](C)C(=O)N[C@H](CNCc1ccccc1F)CC(=O)O	Not toxic
CC(C)[C@H](NC(=O)c1ccc2ccccc2c1)C(=O)N[C@@H](C)C(=O)N[C@H](CNCc1ccc(O)cc1)CC(=O)O	Not toxic
CC(C)[C@H](NC(=O)c1ccc2ccccc2c1)C(=O)N[C@@H](C)C(=O)N[C@H](CNCc1ccc2c(c1)OCO2)CC(=O)O	Not toxic
CC(C)[C@H](NC(=O)c1ccc2ccccc2c1)C(=O)N[C@@H](C)C(=O)N[C@H](CNC1CCCCC1)CC(=O)O	Not toxic
CC(C)[C@H](NC(=O)c1ccc2ccccc2c1)C(=O)N[C@@H](C)C(=O)N[C@@H](CC(=O)O)CN(C)Cc1ccccc1	Not toxic
CC(C)[C@H](NC(=O)c1ccc2ccccc2c1)C(=O)N[C@@H](C)C(=O)N[C@H](CCCc1ccccc1)CC(=O)O	Not toxic
CC(C)[C@H](NC(=O)c1ccc2ccccc2c1)C(=O)N[C@@H](C)C(=O)N[C@H](CNCc1ccc(C(N)=O)cc1)CC(=O)O	Not toxic
CC(C)[C@H](NC(=O)c1ccc2ccccc2c1)C(=O)N[C@@H](C)C(=O)N[C@H](CNCc1ccccc1)CC(=O)O	Not toxic
CC(C)[C@H](NC(=O)c1ccc2ccccc2c1)C(=O)N[C@@H](C)C(=O)N[C@@H](CC(=O)O)CN(C)C1CCCCC1	Not toxic
